From ChEMBL document CHEMBL4130549, “Synthesis and bioactivities study of new antibacterial peptide mimics: The dialkyl cationic amphiphiles” (Eur J Med Chem, 2018)
Active and inactive are the calls of the source. The rule behind the calls is not given here.

Columns and labels:
Enterobacteriaceae [1] = assay: Antibacterial activity against NDM-1-producing Enterobacteriaceae isolate N10 after 16 to 20 hrs by broth microdilution method; type: functional
Method in brief: (§1)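 Broth microdilution per CLSI in cation-adjusted Mueller-Hinton broth; 4-6 h cultures (~10⁸ CFU/mL) diluted to ~10⁶ CFU/mL and mixed 1:1 with twofold dilutions of water-dissolved compound (256 to 0.5 µg/mL). Incubated 16-20 h at 37 °C; MIC read visually. Each concentration run in duplicate, whole experiment repeated at least twice. MRSA, KPC and NDM-1 strains were clinical isolates.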

Enterobacteriaceae [2] = assay: Antibacterial activity against NDM-1-producing Enterobacteriaceae isolate N1 after 16 to 20 hrs by broth microdilution method; type: functional; method in brief: as §1
Enterobacteriaceae [3] = assay: Antibacterial activity against NDM-1-producing Enterobacteriaceae isolate N2 after 16 to 20 hrs by broth microdilution method; type: functional; method in brief: as §1
Enterobacteriaceae [4] = assay: Antibacterial activity against NDM-1-producing Enterobacteriaceae isolate N7 after 16 to 20 hrs by broth microdilution method; type: functional; method in brief: as §1
Staphylococcus aureus [5] = assay: Bactericidal activity against methicillin-resistant Staphylococcus aureus after 20 to 24 hrs in presence of 50% serum by broth microdilution method; type: functional, organism-based
Method in brief: (§2)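 MRSA at 10⁵ CFU/mL in 50% Mueller-Hinton broth plus 50% sheep serum, plasma or defibrinated whole blood. Serum and plasma were separated by centrifugation at 3,500 rpm for 10 min. Aqueous compound dilutions (512–4 µg/mL before mixing) were combined 1:3 with the suspension and incubated 20-24 h at 37 °C. Wells were plated on Mueller-Hinton agar for a further 20-24 h; MBC was taken as no colonies.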

Staphylococcus aureus [6] = assay: Bactericidal activity against Staphylococcus aureus after 20 to 24 hrs using compounds preincubated with 50% plasma for 3 to 6 hrs by broth microdilution method
Enterobacteriaceae [7] = assay: Antibacterial activity against NDM-1-producing Enterobacteriaceae isolate N9 after 16 to 20 hrs by broth microdilution method; type: functional; method in brief: as §1
Klebsiella pneumoniae [8] = assay: Antibacterial activity against carbapenemase-producing Klebsiella pneumoniae isolate K9 after 16 to 20 hrs by broth microdilution method; type: functional; method in brief: as §1
Klebsiella pneumoniae [9] = assay: Antibacterial activity against carbapenemase-producing Klebsiella pneumoniae isolate K3 after 16 to 20 hrs by broth microdilution method; type: functional; method in brief: as §1
Enterobacteriaceae [10] = assay: Antibacterial activity against NDM-1-producing Enterobacteriaceae isolate N6 after 16 to 20 hrs by broth microdilution method; type: functional; method in brief: as §1
Enterobacteriaceae [11] = assay: Antibacterial activity against NDM-1-producing Enterobacteriaceae isolate N8 after 16 to 20 hrs by broth microdilution method; type: functional; method in brief: as §1
Klebsiella pneumoniae [12] = assay: Antibacterial activity against carbapenemase-producing Klebsiella pneumoniae isolate K6 after 16 to 20 hrs by broth microdilution method; type: functional; method in brief: as §1
Staphylococcus aureus [13] = assay: Induction of cytoplasmic membrane depolarization in Staphylococcus aureus ATCC 29213 at 20 ug/ml measured every 2 mins for 12 mins by diSC35 staining based fluorescence assay; type: functional, organism-based
Method in brief: (§3)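 Mid-log cells (4–6 h) pelleted, washed and resuspended (~10^8 CFU/mL) in PBS for S. aureus, or in 5 mM HEPES, 5 mM glucose and 100 mM KCl (1:1:1) for E. coli. Preloaded with diSC35 (10 µM, 50 µL), 30 min for S. aureus and 40 min plus EDTA (200 µM, 50 µL) for E. coli. Baseline read 8 min (ex 622/em 670 nm), then compound added to 20 µg/mL final and read every 2 min for 12 min. Water control.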

Klebsiella pneumoniae [14] = assay: Antibacterial activity against carbapenemase-producing Klebsiella pneumoniae isolate K4 after 16 to 20 hrs by broth microdilution method; type: functional; method in brief: as §1
Klebsiella pneumoniae [15] = assay: Antibacterial activity against carbapenemase-producing Klebsiella pneumoniae isolate K10 after 16 to 20 hrs by broth microdilution method; type: functional; method in brief: as §1
Enterobacteriaceae [16] = assay: Antibacterial activity against NDM-1-producing Enterobacteriaceae after 16 to 20 hrs by broth microdilution method; type: functional; method in brief: as §1
Escherichia coli [17] = assay: Induction of cytoplasmic membrane depolarization in Escherichia coli ATCC 25922 at 20 ug/ml measured every 2 mins for 12 mins by diSC35 staining based fluorescence assay; type: functional, organism-based; method in brief: as §3
Escherichia coli [18] = assay: Antibacterial activity against Escherichia coli ATCC 25922 after 16 to 20 hrs by broth microdilution method; type: functional; method in brief: as §1
Staphylococcus aureus [19] = assay: Ratio of MBC for methicillin-resistant Staphylococcus aureus in presence of 50% plasma to MBC for methicillin-resistant Staphylococcus aureus; type: functional; method in brief: as §2
Staphylococcus aureus [20] = assay: Antibacterial activity against methicillin-resistant Staphylococcus aureus isolate M10 after 16 to 20 hrs by broth microdilution method; type: functional
Method in brief: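 CLSI broth microdilution in cation-adjusted Mueller-Hinton broth. A 4-6 h culture was diluted to about 10⁶ CFU/mL and mixed 1:1 with twofold compound dilutions (256–0.5 µg/mL before mixing) prepared from aqueous stocks. Plates were incubated at 37 °C for 16-20 h. Each concentration was tested in duplicate, and the experiment was repeated at least twice.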

HeLa [21] = assay: Cytotoxicity against human HeLa cells at 1 to 2 times MIC after 24 hrs by calcein AM/propidium iodide staining based fluorescence microscopic method; type: cell-based
Method in brief: (§4)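 HeLa cells kept in DMEM with 10% FBS at 37 °C and 5% CO2, seeded in 12-well plates and left to adhere overnight. Cells then exposed 24 h to 1, 2, 4, 8 and 16 µg/mL, with 0.1% Triton X-100 as positive control and untreated wells as negative control. Cells washed with PBS, imaged for morphology, and stained 15 min at 37 °C with 2 µM calcein AM plus 4.5 µM PI for live/dead fluorescence.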

Staphylococcus aureus [22] = assay: Antibiofilm activity against Staphylococcus aureus ATCC 29213 assessed as bacterial cell viability in biofilm at 4 ug/ml after 24 hrs (reference value: 21.9 log10CFU/ml); type: functional
Method in brief: (§5)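 Mid-log cells at ~10⁵ CFU/mL grown stationary in 96-well plates (S. aureus in MHB for 24 h; E. coli in M9 with 0.02% casamino acids and 0.5% glycerol for 72 h). After washing, biofilms exposed 24 h at 37 °C to 2-128 µg/mL; detached with trypsin-EDTA, serially plated, viability given as log10 CFU/well against an untreated control.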

Staphylococcus aureus [23] = assay: Bactericidal activity against Staphylococcus aureus ATCC 29213 assessed as time required to kill early exponential phase at 6 ug/ml by time kill assay; type: functional
Method in brief: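 Overnight culture diluted 1:10,000 in MHB and shaken at 37 °C, 225 rpm, for 2 h (early exponential) or 5 h (late exponential), then exposed to compound at 6× and 8× MIC in tubes at 37 °C, 225 rpm. Samples (100 µL) taken at intervals, pelleted, resuspended in PBS, and ten-fold dilutions plated on MHA overnight at 37 °C for CFU/mL. Biological replicates.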

Escherichia coli [24] = assay: Antibiofilm activity against Escherichia coli ATCC 25922 assessed as bacterial cell viability in biofilm at 16 ug/ml after 24 hrs (reference value: 25.9 log10CFU/ml); type: functional; method in brief: as §5
Staphylococcus aureus [25] = assay: Antibiofilm activity against Staphylococcus aureus ATCC 29213 assessed as bacterial cell viability in biofilm at 64 ug/ml after 24 hrs (reference value: 21.9 log10CFU/ml); type: functional; method in brief: as §5
Escherichia coli [26] = assay: Antibiofilm activity against Escherichia coli ATCC 25922 assessed as bacterial cell viability in biofilm at 64 ug/ml after 24 hrs (reference value: 25.9 log10CFU/ml); type: functional; method in brief: as §5
HeLa [27] = assay: Cytotoxicity against human HeLa cells assessed as altered morphology at 1 to 2 times MIC after 24 hrs by optical microscopic method; type: cell-based; method in brief: as §4

| SMILES | MIC (Enterobacteriaceae [1]) [µg/mL] | MIC (Enterobacteriaceae [2]) [µg/mL] | MIC (Enterobacteriaceae [3]) [µg/mL] | MIC (Enterobacteriaceae [4]) [µg/mL] | Activity (Staphylococcus aureus [5]) | MBC (Staphylococcus aureus [6]) [µg/mL] | MIC (Enterobacteriaceae [7]) [µg/mL] | MIC (Klebsiella pneumoniae [8]) [µg/mL] | MIC (Klebsiella pneumoniae [9]) [µg/mL] | MIC (Enterobacteriaceae [10]) [µg/mL] | MIC (Enterobacteriaceae [11]) [µg/mL] | MIC (Klebsiella pneumoniae [12]) [µg/mL] | Activity (Staphylococcus aureus [13]) | MIC (Klebsiella pneumoniae [14]) [µg/mL] | MIC (Klebsiella pneumoniae [15]) [µg/mL] | MIC (Enterobacteriaceae [16]) [µg/mL] | Activity (Escherichia coli [17]) | MIC (Escherichia coli [18]) [µg/mL] | Ratio (Staphylococcus aureus [19]) | MIC (Staphylococcus aureus [20]) [µg/mL] | further results |
| --- | --- | --- | --- | --- | --- | --- | --- | --- | --- | --- | --- | --- | --- | --- | --- | --- | --- | --- | --- | --- | --- |
| CCCCCCCCCCN(CCCCCCCCCC)C(=O)[C@@H](N)CCCCN.Cl.Cl | 4 | 4 | 4 | 4 | Active | 16 | 4 | 4 | 4 | 4 | 4 | 4 | Active | 4 | 4 | 4 | Active | 2 | 2 - 4 | 1 | – |
| CCCCCCCCCN(CCCCCCCCC)C(=O)[C@@H](N)CCCCN.Cl.Cl | 4 | 2 | 2 | 2 | Active | 16 | 4 | 2 | 2 | 2 | 2 | 2 | Active | 2 | 2 | 2 | Active | 2 | 2 - 4 | 0.5 | Activity (HeLa [21]): Non-Toxic; Activity (Staphylococcus aureus [22]): 18.6 log10CFU; Time (Staphylococcus aureus [23]): 120 min; Activity (Escherichia coli [24]): 4.1 log10CFU; Activity (Staphylococcus aureus [25]): 7.9 log10CFU; Activity (Escherichia coli [26]): 0.3 log10CFU; Activity (HeLa [27]): Non-Toxic |
| CCCCCCCCN(CCCCCCCC)C(=O)[C@@H](N)CCCN=C(N)N.Cl.Cl.Cl | 8 | 8 | 8 | 4 | Active | 16 | 8 | 8 | 4 | 4 | 4 | 8 | Active | 4 | 4 | 4 | Active | 2 | 2 - 4 | 0.5 | – |
| CCCCCCCCCCN(CCCCCCCCCC)C(=O)[C@@H](N)CCCN=C(N)N.Cl.Cl.Cl | 8 | 4 | 4 | 4 | Active | 16 | 8 | 4 | 4 | 4 | 4 | 4 | Active | 4 | 4 | 4 | Active | 8 | 2 - 4 | 2 | – |
| CCCCCCCCCN(CCCCCCCCC)C(=O)[C@@H](N)CCCN=C(N)N.Cl.Cl.Cl | 4 | 4 | 4 | 2 | Active | 16 | 4 | 4 | 4 | 4 | 2 | 4 | Active | 2 | 4 | 4 | Active | 2 | 2 - 4 | 2 | Activity (HeLa [21]): Non-Toxic; Activity (HeLa [27]): Non-Toxic |
| CCCCCCCCN(CCCCCCCC)C(=O)[C@@H](N)CCCCN.Cl.Cl | 8 | 8 | 8 | 8 | Active | 16 | 8 | 2 | 2 | 4 | 8 | 2 | Active | 2 | 2 | 4 | Active | 2 | 2 - 4 | 0.5 | – |
